# In ChEMBL document CHEMBL3817726, “Chemically Diverse Group I p21-Activated Kinase (PAK) Inhibitors Impart Acute Cardiovascular Toxicity with a Narrow Therapeutic Window” (J Med Chem, 2016):
# How the values were obtained:
# [1] = biological target: Serine/threonine-protein kinase PAK 5 (Homo sapiens) (UniProt Q9P286); assay: Inhibition of recombinant human full length His-tagged PAK5 expressed in Baculovirus at 1 uM relative to control
# [2] = biological target: Tyrosine-protein kinase ABL2 (Homo sapiens) (UniProt P42684); assay: Inhibition of recombinant human full length His-tagged ARG expressed in Baculovirus at 1 uM relative to control
# [3] = biological target: CDK7/Cyclin H/MNAT1 (Homo sapiens) (UniProt P51946+P50613+P51948); assay: Inhibition of recombinant human full length His-tagged CDK7/cyclin H/MNAT1 expressed in Baculovirus at 1 uM relative to control
# [4] = biological target: Serine/threonine-protein kinase Chk1 (Homo sapiens) (UniProt O14757); assay: Inhibition of recombinant human full length His-tagged CHK1 expressed in Baculovirus at 1 uM relative to control
# [5] = biological target: Serine/threonine-protein kinase Chk2 (Homo sapiens) (UniProt O96017); assay: Inhibition of recombinant human full length His-tagged CHK2 expressed in Baculovirus at 1 uM relative to control
# [6] = biological target: Receptor-type tyrosine-protein kinase FLT3 (Homo sapiens) (UniProt P36888); assay: Inhibition of recombinant human full length His-tagged FLT3 expressed in Baculovirus at 1 uM relative to control
# [7] = biological target: Glycogen synthase kinase-3 beta (Homo sapiens) (UniProt P49841); assay: Inhibition of recombinant human full length His-tagged GSK3beta expressed in Baculovirus at 1 uM relative to control
# [8] = biological target: Tyrosine-protein kinase Lyn (Homo sapiens) (UniProt P07948); assay: Inhibition of recombinant human full length His-tagged LynB expressed in Baculovirus at 1 uM relative to control
# [9] = biological target: Serine/threonine-protein kinase MARK1 (Homo sapiens) (UniProt Q9P0L2); assay: Inhibition of recombinant human full length GST-tagged MARK1 expressed in Baculovirus at 1 uM relative to control
# [10] = biological target: MAP/microtubule affinity-regulating kinase 3 (Homo sapiens) (UniProt P27448); assay: Inhibition of recombinant human full length GST-tagged MARK3 expressed in Baculovirus at 1 uM relative to control
# [11] = biological target: Tyrosine-protein kinase Mer (Homo sapiens) (UniProt Q12866); assay: Inhibition of recombinant human GST-tagged Mer expressed in Baculovirus at 1 uM relative to control
# [12] = biological target: Serine/threonine-protein kinase 4 (Homo sapiens) (UniProt Q13043); assay: Inhibition of recombinant human full length GST-tagged MST1 expressed in Baculovirus at 1 uM relative to control
# [13] = biological target: Phosphorylase b kinase gamma catalytic chain, skeletal muscle/heart isoform (Homo sapiens) (UniProt Q16816); assay: Inhibition of recombinant human full length GST-tagged PHKgamma 1 expressed in Baculovirus at 1 uM relative to control
# [14] = biological target: cAMP-dependent protein kinase catalytic subunit alpha (Homo sapiens) (UniProt P17612); assay: Inhibition of recombinant human full length His-tagged PRKACA expressed in Escherichia coli at 1 uM relative to control
# [15] = biological target: Protein kinase C alpha type (Homo sapiens) (UniProt P17252); assay: Inhibition of recombinant human full length PKCalpha expressed in Baculovirus at 1 uM relative to control
# [16] = biological target: Protein kinase C theta type (Homo sapiens) (UniProt Q04759); assay: Inhibition of recombinant human full length His-tagged PKCtheta expressed in Baculovirus at 1 uM relative to control
# [17] = biological target: 5'-AMP-activated protein kinase catalytic subunit alpha-1 (Homo sapiens) (UniProt Q13131); assay: Inhibition of recombinant human PRKAA1 at 1 uM relative to control
# [18] = biological target: 5'-AMP-activated protein kinase catalytic subunit alpha-2 (Homo sapiens) (UniProt P54646); assay: Inhibition of recombinant human PRKAA2 at 1 uM relative to control
# [19] = biological target: Proto-oncogene tyrosine-protein kinase receptor Ret (Homo sapiens) (UniProt P07949); assay: Inhibition of recombinant human full length GST-tagged RET expressed in Baculovirus at 1 uM relative to control
# [20] = biological target: Ribosomal protein S6 kinase alpha-2 (Homo sapiens) (UniProt Q15349); assay: Inhibition of recombinant human full length His-tagged RSK2 expressed in Baculovirus at 1 uM relative to control
# [21] = biological target: Ribosomal protein S6 kinase alpha-3 (Homo sapiens) (UniProt P51812); assay: Inhibition of recombinant human full length GST-tagged RSK3 expressed in insect cells at 1 uM relative to control
# [22] = biological target: Ribosomal protein S6 kinase alpha-6 (Homo sapiens) (UniProt Q9UK32); assay: Inhibition of recombinant human full length GST-tagged RSK4 expressed in Baculovirus at 1 uM relative to control
# [23] = biological target: Proto-oncogene tyrosine-protein kinase Src (Homo sapiens) (UniProt P12931); assay: Inhibition of recombinant human full length His-tagged SRC expressed in Baculovirus at 1 uM relative to control
# [24] = biological target: Testis-specific serine/threonine-protein kinase 1 (Homo sapiens) (UniProt Q9BXA7); assay: Inhibition of recombinant human full length His-tagged TSSK1 expressed in Baculovirus at 1 uM relative to control
# [25] = biological target: High affinity nerve growth factor receptor (Homo sapiens) (UniProt P04629); assay: Inhibition of recombinant human His-tagged TRKA (441 to 796 residues) expressed in Baculovirus at 1 uM relative to control
# [26] = biological target: Tyrosine-protein kinase Yes (Homo sapiens) (UniProt P07947); assay: Inhibition of recombinant human full length GST-tagged YES expressed in Baculovirus at 1 uM relative to control
# [27] = biological target: Serine/threonine-protein kinase 25 (Homo sapiens) (UniProt O00506); assay: Inhibition of recombinant human full length GST-tagged YSK1 expressed in Baculovirus at 1 uM relative to control
# [28] = biological target: Serine/threonine-protein kinase 24 (Homo sapiens) (UniProt Q9Y6E0); assay: Inhibition of recombinant human full length GST-tagged MST3 expressed in Baculovirus at 1 uM relative to control
# [29] = biological target: Serine/threonine-protein kinase 26 (Homo sapiens) (UniProt Q9P289); assay: Inhibition of recombinant human full length GST-tagged MST4 expressed in Baculovirus at 1 uM relative to control
# [30] = biological target: Adenosine receptor A1 (Homo sapiens) (UniProt P30542); assay: Inhibition of recombinant human adenosine A1 receptor expressed in CHO cells at 10 uM relative to control; assay type: cell-based
# [31] = biological target: Adenosine receptor A2a (Homo sapiens) (UniProt P29274); assay: Inhibition of recombinant human adenosine A2A receptor expressed in HEK293 cells at 10 uM relative to control; assay type: cell-based
# [32] = biological target: Sodium-dependent serotonin transporter (Homo sapiens) (UniProt P31645); assay: Inhibition of recombinant human 5HT transporter expressed in CHO cells at 10 uM relative to control; assay type: cell-based
# [33] = Fraction unbound in mouse plasma at 50 mg/kg, ip; assay type: ADME, organism-based
# [34] = Cmax associated with acute adverse effect in mouse at 50 mg/kg, ip; assay type: ADME, organism-based; set-up: dose 50 mg/kg, route intraperitoneal; settings: in vivo
# Method in brief: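 Mouse tolerability studies tested multiple doses, given orally or intraperitoneally. Plasma drug concentrations were measured, including at a 15 min time point. The minimum concentration associated with adverse clinical signs or death was taken as the adverse Cmax and was converted to an unbound value.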
# Mus musculus = assay: fCmax associated with acute adverse effect in mouse at 50 mg/kg, ip; assay type: ADME, organism-based; settings: in vivo
# Method in brief: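 Mouse tolerability studies at multiple doses, oral or intraperitoneal. Minimum unbound plasma concentration associated with adverse effects (total Cmax converted to unbound) compared with IC50 for inhibition of MEK1 S298 phosphorylation in cells.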
# [35] = Cmax in mouse at 50 mg/kg, ip; assay type: ADME, organism-based; set-up: dose 50 mg/kg, route intraperitoneal; settings: in vivo
# [36] = Ratio of fCmax associated with acute adverse effect in mouse at 50 mg/kg, ip to IC50 for PAK1/2-mediated phosphorylation of MEK1 at serine 298 in human EBC1 cells
# Method in brief: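 Mouse tolerability study run at multiple doses, here by i.p. injection. Plasma drug levels were measured, and total concentration was converted to unbound. The minimum unbound Cmax associated with adverse effects (C_max,adverse,u) was divided by the cellular IC50 for inhibition of PAK1/2-mediated MEK1 S298 phosphorylation.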
# [37] = biological target: Serine/threonine-protein kinase PAK 4 (Homo sapiens) (UniProt O96013); settings: 1 uM
# [38] = biological target: Serine/threonine-protein kinase PAK 6 (Homo sapiens) (UniProt Q9NQU5); settings: 1 uM
# Sequence of Tyrosine-protein kinase Yes (Homo sapiens) (P07947 2-543 limits assumed): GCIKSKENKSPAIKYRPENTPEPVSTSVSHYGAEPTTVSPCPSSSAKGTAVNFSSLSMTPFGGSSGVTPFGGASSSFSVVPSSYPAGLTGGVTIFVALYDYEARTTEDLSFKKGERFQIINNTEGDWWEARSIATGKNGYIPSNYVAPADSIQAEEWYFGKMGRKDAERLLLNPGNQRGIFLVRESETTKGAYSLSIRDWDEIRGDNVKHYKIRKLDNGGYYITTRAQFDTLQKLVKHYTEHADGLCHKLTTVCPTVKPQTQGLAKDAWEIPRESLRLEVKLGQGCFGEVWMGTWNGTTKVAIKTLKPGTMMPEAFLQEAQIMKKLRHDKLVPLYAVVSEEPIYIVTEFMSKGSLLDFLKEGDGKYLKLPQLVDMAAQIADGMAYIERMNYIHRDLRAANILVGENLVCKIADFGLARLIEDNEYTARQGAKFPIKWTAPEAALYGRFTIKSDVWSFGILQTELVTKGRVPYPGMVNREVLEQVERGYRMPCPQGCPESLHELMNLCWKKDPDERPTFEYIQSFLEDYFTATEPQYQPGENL
# Sequence of Serine/threonine-protein kinase 25 (Homo sapiens) (O00506 whole entry, looked up): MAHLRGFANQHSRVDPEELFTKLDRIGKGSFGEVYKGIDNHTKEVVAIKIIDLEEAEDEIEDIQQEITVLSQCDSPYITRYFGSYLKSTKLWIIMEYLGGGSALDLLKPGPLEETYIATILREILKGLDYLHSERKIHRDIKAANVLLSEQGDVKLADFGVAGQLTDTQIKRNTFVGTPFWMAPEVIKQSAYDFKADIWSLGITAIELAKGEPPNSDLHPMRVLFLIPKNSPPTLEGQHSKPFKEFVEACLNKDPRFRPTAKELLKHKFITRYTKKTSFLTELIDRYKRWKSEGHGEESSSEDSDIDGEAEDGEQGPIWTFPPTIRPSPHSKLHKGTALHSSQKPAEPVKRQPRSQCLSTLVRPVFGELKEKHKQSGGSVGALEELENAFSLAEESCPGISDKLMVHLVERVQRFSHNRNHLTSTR
# Sequence of Phosphorylase b kinase gamma catalytic chain, skeletal muscle/heart isoform (Homo sapiens) (Q16816 whole entry, looked up, canonical isoform): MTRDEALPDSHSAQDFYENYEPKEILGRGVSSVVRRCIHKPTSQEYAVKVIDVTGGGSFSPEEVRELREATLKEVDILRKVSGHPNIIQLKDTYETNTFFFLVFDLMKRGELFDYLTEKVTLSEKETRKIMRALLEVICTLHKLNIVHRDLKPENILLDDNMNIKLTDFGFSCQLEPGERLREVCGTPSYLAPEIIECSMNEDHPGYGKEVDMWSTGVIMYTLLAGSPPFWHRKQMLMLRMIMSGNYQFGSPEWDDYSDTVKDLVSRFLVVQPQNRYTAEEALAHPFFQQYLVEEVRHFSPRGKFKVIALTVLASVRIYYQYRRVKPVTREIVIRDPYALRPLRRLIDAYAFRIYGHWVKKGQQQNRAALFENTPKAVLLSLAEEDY
# Sequence of 5'-AMP-activated protein kinase catalytic subunit alpha-1 (Homo sapiens) (Q13131 whole entry, looked up): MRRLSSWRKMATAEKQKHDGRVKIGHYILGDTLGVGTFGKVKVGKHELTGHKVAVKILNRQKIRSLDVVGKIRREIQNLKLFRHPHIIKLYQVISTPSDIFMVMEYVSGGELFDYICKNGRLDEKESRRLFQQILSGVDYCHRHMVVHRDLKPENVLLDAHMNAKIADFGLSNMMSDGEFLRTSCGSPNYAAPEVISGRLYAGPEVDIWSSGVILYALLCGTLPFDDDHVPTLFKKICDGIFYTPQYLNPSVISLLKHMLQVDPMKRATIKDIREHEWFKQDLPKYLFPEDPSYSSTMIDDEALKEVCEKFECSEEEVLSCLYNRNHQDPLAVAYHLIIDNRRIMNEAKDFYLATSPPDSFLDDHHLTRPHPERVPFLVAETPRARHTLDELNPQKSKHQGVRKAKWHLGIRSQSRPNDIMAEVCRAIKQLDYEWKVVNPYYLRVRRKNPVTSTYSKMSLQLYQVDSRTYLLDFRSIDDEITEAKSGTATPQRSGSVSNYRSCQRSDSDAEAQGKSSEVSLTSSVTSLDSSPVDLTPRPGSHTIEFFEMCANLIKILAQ
# Sequence of Adenosine receptor A2a (Homo sapiens) (P29274 whole entry): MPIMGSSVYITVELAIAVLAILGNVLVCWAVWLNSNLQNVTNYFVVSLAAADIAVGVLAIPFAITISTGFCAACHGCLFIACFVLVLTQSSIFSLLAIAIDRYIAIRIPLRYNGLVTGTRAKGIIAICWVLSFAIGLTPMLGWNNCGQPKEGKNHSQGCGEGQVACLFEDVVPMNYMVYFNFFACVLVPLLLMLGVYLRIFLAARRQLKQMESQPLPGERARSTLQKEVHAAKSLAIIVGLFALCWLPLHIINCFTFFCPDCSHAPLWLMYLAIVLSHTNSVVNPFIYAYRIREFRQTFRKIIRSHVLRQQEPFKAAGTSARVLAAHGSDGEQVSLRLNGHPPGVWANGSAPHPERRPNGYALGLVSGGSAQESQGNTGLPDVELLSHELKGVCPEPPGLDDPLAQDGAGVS
# Sequence of Proto-oncogene tyrosine-protein kinase receptor Ret (Homo sapiens) (P07949 whole entry): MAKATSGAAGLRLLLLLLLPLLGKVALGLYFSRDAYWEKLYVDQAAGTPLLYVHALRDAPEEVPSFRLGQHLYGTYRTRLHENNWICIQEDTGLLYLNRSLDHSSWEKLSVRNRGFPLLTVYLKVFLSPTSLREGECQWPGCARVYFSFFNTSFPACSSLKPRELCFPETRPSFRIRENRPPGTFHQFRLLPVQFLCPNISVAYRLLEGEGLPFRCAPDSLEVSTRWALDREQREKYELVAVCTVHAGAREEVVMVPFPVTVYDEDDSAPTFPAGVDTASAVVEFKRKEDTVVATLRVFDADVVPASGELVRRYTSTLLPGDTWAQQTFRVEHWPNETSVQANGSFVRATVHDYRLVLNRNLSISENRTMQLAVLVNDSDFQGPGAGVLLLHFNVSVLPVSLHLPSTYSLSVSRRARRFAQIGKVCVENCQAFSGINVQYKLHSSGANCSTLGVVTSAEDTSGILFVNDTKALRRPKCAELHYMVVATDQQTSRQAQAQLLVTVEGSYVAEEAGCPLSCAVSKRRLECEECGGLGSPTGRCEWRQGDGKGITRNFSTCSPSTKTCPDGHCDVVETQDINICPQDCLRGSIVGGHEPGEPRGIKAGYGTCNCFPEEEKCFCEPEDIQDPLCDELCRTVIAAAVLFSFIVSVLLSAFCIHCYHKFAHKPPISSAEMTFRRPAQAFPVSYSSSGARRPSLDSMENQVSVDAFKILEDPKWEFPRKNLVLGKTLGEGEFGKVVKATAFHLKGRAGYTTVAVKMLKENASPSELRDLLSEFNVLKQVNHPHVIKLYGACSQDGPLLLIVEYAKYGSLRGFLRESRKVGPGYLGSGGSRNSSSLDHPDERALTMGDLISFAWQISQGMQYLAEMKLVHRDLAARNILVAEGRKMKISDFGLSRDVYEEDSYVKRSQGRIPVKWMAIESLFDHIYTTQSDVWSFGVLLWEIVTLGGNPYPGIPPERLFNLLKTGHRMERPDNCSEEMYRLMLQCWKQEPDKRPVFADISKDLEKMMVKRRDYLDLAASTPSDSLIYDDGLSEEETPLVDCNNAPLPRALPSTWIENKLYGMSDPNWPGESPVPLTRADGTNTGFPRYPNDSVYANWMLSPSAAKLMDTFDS
# Sequence of Serine/threonine-protein kinase MARK1 (Homo sapiens) (Q9P0L2 whole entry, looked up): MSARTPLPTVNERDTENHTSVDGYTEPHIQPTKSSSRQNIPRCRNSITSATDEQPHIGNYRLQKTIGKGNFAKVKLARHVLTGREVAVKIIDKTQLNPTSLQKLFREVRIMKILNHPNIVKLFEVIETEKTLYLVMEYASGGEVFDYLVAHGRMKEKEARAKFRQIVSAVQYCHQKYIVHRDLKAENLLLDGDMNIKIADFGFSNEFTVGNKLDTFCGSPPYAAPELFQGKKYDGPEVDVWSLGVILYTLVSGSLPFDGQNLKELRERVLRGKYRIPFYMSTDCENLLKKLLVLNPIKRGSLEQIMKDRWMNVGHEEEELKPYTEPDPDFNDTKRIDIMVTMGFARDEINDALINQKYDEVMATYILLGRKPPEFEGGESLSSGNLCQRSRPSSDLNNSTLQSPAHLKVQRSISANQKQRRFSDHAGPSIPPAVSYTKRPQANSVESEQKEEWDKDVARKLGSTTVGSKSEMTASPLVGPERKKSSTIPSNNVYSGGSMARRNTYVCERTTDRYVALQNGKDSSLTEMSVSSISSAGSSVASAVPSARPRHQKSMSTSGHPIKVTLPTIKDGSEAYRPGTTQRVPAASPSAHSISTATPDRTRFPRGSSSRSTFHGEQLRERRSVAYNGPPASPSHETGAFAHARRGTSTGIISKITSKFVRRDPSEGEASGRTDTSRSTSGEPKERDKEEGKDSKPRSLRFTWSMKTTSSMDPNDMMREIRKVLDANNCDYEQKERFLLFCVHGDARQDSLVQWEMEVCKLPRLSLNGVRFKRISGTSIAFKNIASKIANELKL
smiles,measurement,setting,value
Cc1nc(Nc2n[nH]c3c2CN(C(=O)N[C@H](CN(C)C)c2ccccc2)C3(C)C)c2sccc2n1 [PF-03758309],inhibition,[1],> 75%
same,inhibition,[2],> 75%
same,inhibition,[3],> 75%
same,inhibition,[4],> 75%
same,inhibition,[5],> 75%
same,inhibition,[6],> 75%
same,inhibition,[7],> 75%
same,inhibition,[8],> 75%
same,inhibition,[9],> 75%
same,inhibition,[10],> 75%
same,inhibition,[11],> 75%
same,inhibition,[12],> 75%
same,inhibition,[13],> 75%
same,inhibition,[14],> 75%
same,inhibition,[15],> 75%
same,inhibition,[16],> 75%
same,inhibition,[17],> 75%
same,inhibition,[18],> 75%
same,inhibition,[19],> 75%
same,inhibition,[20],> 75%
same,inhibition,[21],> 75%
same,inhibition,[22],> 75%
same,inhibition,[23],> 75%
same,inhibition,[24],> 75%
same,inhibition,[25],> 75%
same,inhibition,[26],> 75%
same,inhibition,[27],> 75%
same,inhibition,[28],> 75%
same,inhibition,[29],> 75%
same,inhibition,[30],> 75%
same,inhibition,[31],> 75%
same,inhibition,[32],> 75%
same,fraction unbound,[33],0.163
same,Cmax,[34],10 µM
same,fCmax,Mus musculus,1.6 µM
same,Cmax,[35],10 µM
same,Ratio,[36],1
same,inhibition,[37],> 75%
same,inhibition,[38],> 75%
